One block for each compound: values may come before it. The source made the active and inactive calls. The rule behind the calls is not given here.
What was measured:
[1] = molecular target: T1, Sphingosine 1-phosphate receptor 1 (Homo sapiens, UniProt P21453); assay: Agonist activity at human S1P1 receptor expressed in human U2OS cells co-expressing eGFP assessed as receptor internalization after 1 hr; type: functional, cell-based
Method in brief: (§1)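 hS1P1-GFP fusion expressed in U2OS cells; agonism read as receptor internalization. Percent efficacy is relative to 1.00 μM reference agonist, and >top concentration is reported when activity stays under 10% of control. Each value is the mean of at least two determinations.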

[2] = molecular target: T1, Sphingosine 1-phosphate receptor 1; assay: Agonist activity at human S1P1 receptor expressed in human U2OS cells co-expressing eGFP assessed as receptor internalization after 1 hr relative to 1-(4-(6-benzylbenzofuran-2-yl)-3-fluorobenzyl)azetidine-3-carboxylic acid; type: functional, cell-based; method in brief: as §1
[3] = molecular target: T2, Sphingosine 1-phosphate receptor 3 (Homo sapiens, UniProt Q99500); assay: Agonist activity at human S1P3 receptor expressed in CHO-K1 cells co-expressing Gq/i5 G-protein assessed as calcium mobilization by FLIPR assay; type: functional, cell-based
Method in brief: (§2)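 hS1P3 and Gq/i5 co-transfected into CHO-K1 cells; agonism read as Ca2+ mobilization. Percent efficacy is relative to 0.200 μM S1P, and >top concentration is reported when activity stays under 10% of control. Each value is the mean of at least two determinations.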

[4] = molecular target: T2, Sphingosine 1-phosphate receptor 3; assay: Agonist activity at human S1P3 receptor expressed in CHO-K1 cells co-expressing Gq/i5 G-protein assessed as calcium mobilization by FLIPR assay relative to S1P; type: functional, cell-based; method in brief: as §2
Rattus norvegicus [5] = assay: Immunomodulatory activity in po dosed Lewis rat assessed as reduction of circulating lymphocytes count after 24 hrs; type: functional, organism-based
Method in brief: (§3)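 Female Lewis rats dosed orally at 0.3, 1.0 or 3.0 mg/kg in 20% captisol, pH 2, N = 5/group. Blood lymphocyte counts and plasma concentration taken 24 h postdose. Compared with vehicle by ANOVA/Dunnett's test, P < 0.05.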

Rattus norvegicus [6] = assay: Immunomodulatory activity in Lewis rat assessed as reduction of circulating lymphocytes count at 0.3 mg/kg, po after 24 hrs relative to control; type: functional; method in brief: as §3
Rattus norvegicus [7] = assay: Immunomodulatory activity in Lewis rat assessed as reduction of circulating lymphocytes count at 3 mg/kg, po after 24 hrs relative to control; type: functional; method in brief: as §3
Rattus norvegicus [8] = assay: Immunosuppressive activity in delayed-type hypersensitivity Lewis rat model assessed as reduction of ovalbumin/complete Freund's adjuvant-induced ear swelling at 0.3 mg/kg, po qd for 10 days; type: functional, organism-based; set-up: dose 0.3 mg/kg
Method in brief: (§4)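 Female Lewis rats dosed orally once daily for 10 days at 0.1–3.0 mg/kg in 20% captisol, pH 2 (N = 8/group; N = 4 at 3.0 mg/kg). On day 1 rats were immunized with ovalbumin plus complete Freund's adjuvant. One week later ovalbumin was injected intracutaneously into one ear. Ear-thickness change and blood lymphocytes measured 48 h after challenge; compared with vehicle by ANOVA/Dunnett's test.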

Rattus norvegicus [9] = assay: Immunosuppressive activity in delayed-type hypersensitivity Lewis rat model assessed as reduction of ovalbumin/complete Freund's adjuvant-induced ear swelling at 1 to 3 mg/kg, po qd for 10 days; type: functional, organism-based; method in brief: as §4
[10] = Clearance in Sprague-Dawley rat at 2 mg/kg, iv and 15 mg/kg, po; type: ADME, organism-based; settings: in vivo
Method in brief: (§5)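 Female Sprague-Dawley rats, N = 3 per route: iv 2 mg/kg in DMSO; po 15 mg/kg in 20% captisol, pH 2. Clearance expressed also as percent of liver blood flow.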

[11] = Volume of distribution at steady state in Sprague-Dawley rat at 2 mg/kg, iv and 15 mg/kg, po; type: ADME, organism-based; settings: in vivo, read-out: Vdss; method in brief: as §5
[12] = Half life in Sprague-Dawley rat at 2 mg/kg, iv and 15 mg/kg, po; type: ADME, organism-based; settings: in vivo; method in brief: as §5
[13] = Mean residence time in Sprague-Dawley rat at 2 mg/kg, iv and 15 mg/kg, po; type: ADME, organism-based; settings: in vivo; method in brief: as §5
[14] = Oral bioavailability in Sprague-Dawley rat at 15 mg/kg; type: ADME, organism-based; settings: in vivo; method in brief: as §5
[15] = Clearance in cynomolgus monkey at 4 mg/kg, iv and 10 mg/kg, po; type: ADME, organism-based, Macaca fascicularis; settings: in vivo
Method in brief: (§6)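 Male cynomolgus monkeys, N = 3 per route: iv 4 mg/kg in 20% captisol, pH 4; po 10 mg/kg in 20% captisol with 1% pluronic F68 and 1% HPMC, pH 2. Clearance expressed also as percent of liver blood flow.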

[16] = Volume of distribution at steady state in cynomolgus monkey at 4 mg/kg, iv and 10 mg/kg, po; type: ADME, organism-based, Macaca fascicularis; settings: in vivo, read-out: Vdss; method in brief: as §6
[17] = Half life in cynomolgus monkey at 4 mg/kg, iv and 10 mg/kg, po; type: ADME, organism-based, Macaca fascicularis; settings: in vivo; method in brief: as §6
[18] = Mean residence time in cynomolgus monkey at 4 mg/kg, iv and 10 mg/kg, po; type: ADME, organism-based, Macaca fascicularis; settings: in vivo; method in brief: as §6
[19] = Oral bioavailability in cynomolgus monkey at 10 mg/kg; type: ADME, organism-based, Macaca fascicularis; settings: in vivo; method in brief: as §6
Cynomolgus monkey = assay: Liver blood flow in cynomolgus monkey at 4 mg/kg, iv and 10 mg/kg, po; type: ADME, organism-based, Macaca fascicularis; settings: in vivo; method in brief: as §6
Rattus norvegicus [20] = assay: Liver blood flow in Sprague-Dawley rat at 2 mg/kg, iv and 15 mg/kg, po; type: ADME, organism-based; settings: in vivo; method in brief: as §5
[21] = Inhibition of human cytochrome P450; type: ADME
[22] = Mutagenic activity in Salmonella Typhimurium by Ames test; type: toxicity; settings: salmonella enterica subsp. enterica serovar typhimurium
Rattus norvegicus [23] = assay: Cardiotoxicity in rat assessed as effect on heart rate at 30 mg/kg, po; type: toxicity, organism-based; set-up: dose 30 mg/kg, route oral; settings: in vivo
Method in brief: (§7)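 Telemetered rats given oral doses; heart rate and mean arterial pressure monitored to set a no-effect level.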

Rattus norvegicus [24] = assay: Cardiotoxicity in rat assessed as effect on mean arterial pressure at 30 mg/kg, po; type: toxicity, organism-based, Artery; set-up: dose 30 mg/kg, route oral; settings: in vivo; method in brief: as §7
Rattus norvegicus [25] = assay: Toxicity in Sprague-Dawley rat assessed as proconvulsive activity at 100 mg/kg, po qd for 4 days; type: organism-based; set-up: dose 100 mg/kg, route oral; settings: in vivo, 96 h
Method in brief: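 Sprague-Dawley rats (N = 3) dosed orally at 100 mg/kg once daily for 4 days and observed for proconvulsive activity.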

[26] = Cmax in Sprague-Dawley rat at 100 mg/kg, po qd for 4 days; type: ADME, organism-based; set-up: dose 100 mg/kg, route oral; settings: in vivo
[27] = AUC (0 to 24 hrs) in Sprague-Dawley rat at 100 mg/kg, po qd for 4 days; type: ADME, organism-based; set-up: time < 24 hr, dose 100 mg/kg, route oral; settings: plasma
[28] = Fraction unbound in rat plasma at 5 ug/ml by ultracentrifugation analysis; type: ADME, cell-free
Method in brief: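 Plasma protein binding determined by ultracentrifugation at 5.0 μg/mL test compound.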

Rattus norvegicus [29] = assay: Immunomodulatory activity in Lewis rat assessed as reduction of circulating lymphocytes count at 1 mg/kg, po after 24 hrs relative to control; type: functional; set-up: scale not given: the % may be the effect or the level left; method in brief: as §3

T2 sequence (Q99500 whole entry): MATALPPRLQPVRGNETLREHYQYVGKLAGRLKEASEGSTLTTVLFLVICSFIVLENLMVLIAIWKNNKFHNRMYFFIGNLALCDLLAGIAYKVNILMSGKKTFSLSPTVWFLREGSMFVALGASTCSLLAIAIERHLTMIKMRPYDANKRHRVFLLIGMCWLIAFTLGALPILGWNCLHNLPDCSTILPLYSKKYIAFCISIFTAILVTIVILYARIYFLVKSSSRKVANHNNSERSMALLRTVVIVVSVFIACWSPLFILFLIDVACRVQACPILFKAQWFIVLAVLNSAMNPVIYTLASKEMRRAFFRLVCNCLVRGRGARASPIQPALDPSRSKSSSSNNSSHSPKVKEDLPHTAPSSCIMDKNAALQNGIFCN
T1 sequence (P21453 whole entry, the tested form may be a part): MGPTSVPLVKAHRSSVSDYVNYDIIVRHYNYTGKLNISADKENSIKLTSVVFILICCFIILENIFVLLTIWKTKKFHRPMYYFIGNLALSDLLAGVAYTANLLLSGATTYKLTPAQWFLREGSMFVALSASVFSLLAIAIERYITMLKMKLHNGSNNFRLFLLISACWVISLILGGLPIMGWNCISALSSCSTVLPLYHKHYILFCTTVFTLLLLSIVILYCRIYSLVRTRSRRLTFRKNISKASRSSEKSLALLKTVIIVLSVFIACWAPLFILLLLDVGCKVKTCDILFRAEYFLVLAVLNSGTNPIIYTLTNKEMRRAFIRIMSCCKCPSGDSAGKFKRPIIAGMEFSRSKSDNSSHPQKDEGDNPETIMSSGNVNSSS

- EC50 [1]: 77 nM
- Efficacy [2]: 132%
- EC50 [3]: 1800 nM
- Efficacy [4]: 17%
SMILES: Cc1ccc(Cc2ccc3sc(-c4ccc(CN5CC(C(=O)O)C5)cc4F)nc3c2)cc1

- EC50 [1]: 42 nM
- Efficacy [2]: 186%
- EC50 [3]: 1200 nM
- Efficacy [4]: 24%
SMILES: O=C(O)C1CN(Cc2ccc(-c3nc4cc(Cc5ccc(F)cc5F)ccc4s3)c(F)c2)C1

- EC50 [1]: 94 nM
- Efficacy [2]: 108%
- EC50 [3]: 542 nM
- Efficacy [4]: 87%
SMILES: O=C(O)C1CN(Cc2ccc(-c3nc4ccc(Cc5ccccc5)cc4o3)c(F)c2)C1

- EC50 [1]: 2890 nM
- Efficacy [2]: 53%
- EC50 [3]: 1110 nM
- Efficacy [4]: 43%
SMILES: O=C(O)C1CN(Cc2ccc(-n3cc4cc(Cc5ccccc5)ccc4n3)c(F)c2)C1

- EC50 [1]: 30 nM
- Efficacy [2]: 151%
- EC50 [3]: 967 nM
- Efficacy [4]: 19%
SMILES: O=C(O)C1CN(Cc2ccc(-c3nc4cc(Cc5ccc(F)c(F)c5)ccc4s3)c(F)c2)C1

- EC50 [1]: 13 nM
- EC50 [3]: 679 nM
- Efficacy [4]: 42%
SMILES: O=C(O)C1CN(Cc2ccc(-c3cc4ccc(Cc5ccccc5)cc4o3)c(F)c2)C1

- EC50 [1]: 1810 nM
- Efficacy [2]: 100%
- EC50 [3]: 2710 nM
- Efficacy [4]: 48%
SMILES: O=C(O)C1CN(Cc2ccc(-n3cc4ccc(Cc5ccccc5)cc4n3)c(F)c2)C1

- EC50 [1]: 54 nM
- Efficacy [2]: 92%
- EC50 [3]: > 2500 nM
SMILES: Cc1cccc(Cc2ccc3sc(-c4ccc(CN5CC(C(=O)O)C5)cc4F)nc3c2)c1

- EC50 [1]: 49 nM
- Efficacy [2]: 141%
- EC50 [3]: 3880 nM
- Efficacy [4]: 35%
SMILES: O=C(O)C1CN(Cc2ccc(-c3nc4cc(Cc5cccc(Cl)c5)ccc4s3)c(F)c2)C1

- EC50 [1]: 741 nM
- Efficacy [2]: 110%
- EC50 [3]: 6090 nM
- Efficacy [4]: 50%
SMILES: O=C(O)C1CN(Cc2ccc(-c3cn4ccc(Cc5ccccc5)cc4n3)c(F)c2)C1

- Efficacy [2]: 115%
- EC50 [3]: 3470 nM
- Efficacy [4]: 14%
- clearance [10]: 5.5 mL/min/kg
- Vd [11]: 3.3 L/kg
- half-life [12]: 7.5 h
- MRT [13]: 10 h
- bioavailability [14]: 68%
- clearance [15]: 8.33 mL/min/kg
- Vd [16]: 1.6 L/kg
- half-life [17]: 35.2 h
- MRT [18]: 3.3 h
- bioavailability [19]: 23%
- LBF (Cynomolgus monkey): 19%
- LBF (Rattus norvegicus [20]): 10%
- inhibition (INH) [21]: Not Active
- Cmax [26]: 49000 ng/mL
- AUC at 24 h [27]: 987 µg·h/mL
- fraction unbound at 5 ug/ml [28]: 0.021
SMILES: O=C(O)C1CN(Cc2ccc(-c3nc4cc(Cc5ccccc5F)ccc4s3)c(F)c2)C1
- Efficacy (Rattus norvegicus [5]): Dose-dependent effect
- Efficacy (Rattus norvegicus [6]): 34%
- Efficacy (Rattus norvegicus [7]): 74%
- Efficacy (Rattus norvegicus [8]): Active
- Efficacy (Rattus norvegicus [9]): Active
- Activity [22]: Non-toxic
- Activity (Rattus norvegicus [23]): Non-toxic
- Activity (Rattus norvegicus [24]): Non-toxic
- Activity (Rattus norvegicus [25]): Non-toxic
- Activity (Rattus norvegicus [29]): 63%
